High-throughput results from PubChem.
Cneo AK release = Cryptococcus neoformans lysis via adenylate kinase release | C. neoformans lysis, adenylate kinase release luminescence, 4 h; normalised: neutral wells 0, clomiphene wells 100 | AID 651654 | lysis activity, % at 15 µM | hit rate 0.2% among 360,000;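 active = mean lysis activity across replicates of at least 80%, whatever share of replicates individually reach that level; inactive = mean lysis activity below 80%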
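Material: C. neoformans cells | Amount: Yeast cell density of 5 × 10^6 cells/mL | Medium: Fresh YPD growth medium | Dosing: Single dose | Times: Static 4 h at 37 °C with compound, 1 h detection | Detection: AK luminescence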
RAD54 inh = blocks human RAD54 Holliday junction branch migration; AID 602329; FAM/BHQ fluorescence; Q92698; inhibition, % at 10.4 µM; hit rate 0.14% among 360,000;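 active = mean normalized replicate activity at least 40 and at least half of replicates scoring 40 or more; inconclusive = only one of the two criteria met; inactive = mean below 40 and under half of replicates reaching 40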;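 also: 0% = median of neutral control wells and 100% = median of positive control wells; inhibitors cause a drop in the FAM fluorescence signal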
PglD inh = inhibitors of Campylobacter jejuni PglD acetyltransferase; purified PglD enzyme, DTNB colorimetric CoA detection; inhibition, % at 12.5 µM; hit rate 0.098% among 360,000; in the data active = inhibition above about 16%, passing the limit was not always enough; inconclusive = no clear call, values can overlap the other calls
rRNA inh HTS = selective bacterial rRNA inhibition in E. coli; E. coli WT GFP vs humanized-ribosome RFP mutants, fluorescence, 24 h; active compounds read low; DMSO median 0, no signal -100; GFP signal change (wild-type ribosome), % (test concentration not listed); hit rate 1.6% among 350,000; AID 720706;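 active = significant combined selectivity score with lowered wild-type GFP, culture density cut under 30%, mutant RFP and density less affected; inactive = any of these conditions unmet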
RAD52 anneal inh = RAD52 (human) annealing inhibition. recombinant RAD52 DNA annealing, FRET fluorescence. AID 651710. inhibition, % at 18.7 µM. P43351. hit rate 0.46% among 360,000;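 active = every replicate showing at least 50% inhibition; inconclusive = mean inhibition at least 50% but not in every replicate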
DNA binder FP = counter-screen for RAD52 inhibitors: DNA binding compounds; shares compounds with RAD52 anneal inh; AC50, µM; hit rate 8% among 1,000; Salmon sperm DNA/acridine orange FP displacement;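 active = fitted half-maximal concentration for signal loss at or below twice the highest dose tested, in every separate run, actives reach about 64 µM in these data; inconclusive = runs disagree, or flat partial signal loss, or poor fit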
AID977621 = growth inhibition of wild-type GFP E. coli, dose response, H69 mutant RFP, cherry-pick; shares compounds with rRNA inh HTS; activity change, negative = inhibition at 50 µM; 1,900 tested, under 10 active; E. coli wild-type GFP strain growth, fluorescence, 24 h;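 active = Wild-type ribosome reporter drop at least double the humanized mutant ribosome reporter drop, growth loss under a set limit; inconclusive = no clear call, values can overlap the other calls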;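 also: wild-type GFP and H69 mutant RFP strains grown together 50/50 in each well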
Numbers without * were called inactive; i = inactive; ? = inconclusive; · = no result given; ! = not active in a repeat. Hits are enriched below; roughly 1.9% of the tested compounds scored in any of these assays.

SMILES	Cneo AK release	RAD54 inh	PglD inh	rRNA inh HTS	RAD52 anneal inh	DNA binder FP	others
OC12ONC(c3ccccn3)C1N1CCC2CC1 (stereo not given)	0.0	18.9	-7.0	10.8	80.1*	i
CC12CNCC(C)(CNC1)C2O (stereo not given)	-2.2	26.4	0.9	7.8	57.4*	i
CCOC(=O)c1c(C)n(Cc2ccccc2)c2ccc(OCC(O)CNC(C)(C)C)cc12 (stereo not given)	0.1	21.5	-1.5	-29.1	51.7*	i
CC[n+]1c(/C=C/C=C/c2ccc(N(C)C)cc2)sc2ccccc21	-3.8	25.2	3.9	-56.4	19.5	·
COC(=O)[C@H]1[C@H](CO)[C@H]2Cn3c(ccc(-c4ccccc4)c3=O)[C@@H]1N2CC1CCOCC1	0.9	-2.3	0.0	2.2	-3.2	·
CC(C)N1CCN(c2ccc(O)cc2)CC1	0.7	18.9	-6.6	11.1	82.5*	i
COc1cc2c(cc1OC)-c1c3c(cc4c1[C@@H](C2)N(C)CC4)OCO3	0.4	104.4*	2.7	-27.5	100.2*	i
O=C(O)[C@H]1[C@H](CO)[C@H]2Cn3c(ccc(-c4cccc(F)c4)c3=O)[C@@H]1N2CCc1ccccc1	-3.0	6.8	3.2	-2.3	4.3	·
Clc1ccc2sc(C3CCNCC3)nc2c1	2.3	4.1	-5.8	7.1	55.8*	i
COc1cc2c(cc1OC)-c1c(OC)c(OC)cc3c1C(C2)N(C)CC3 (stereo not given)	5.9	61.6*	-8.3	·	71.1*	i
C[C@]12CCC3C(CC[C@H]4C[C@@H](O)CC[C@]34C)[C@H]1CC[C@H]2O (stereo not given in full)	-0.6	-6.9	-7.1	-20.4*	-5.8	·	AID977621=-25.8
CN(C)c1ccc(/C=C/C=C/c2sc3ccccc3[n+]2C)cc1	-1.4	13.7	-2.6	-50.4	63.2*	?
O=C(NC[C@H]1CC[C@H]2[C@H](CN2Cc2cccnc2)O1)C1CC1	·	·	·	·	-1.5	·
CN(C)c1ccc(/C=C/c2cc[n+](C)c3ccccc23)cc1	·	·	·	-82.5	64.4*!	8.3µM*
CCOC(=O)c1c(C)n(Cc2ccccc2)c2ccc(OCC(O)Cn3nc(C)nc3C)cc12 (stereo not given)	1.4	-6.6	-3.7	-1.6	6.4	·
CCCCn1c(NS(=O)(=O)c2ccc(C)cc2)c(C(=O)OCC)c2nc3ccccc3nc21	1.8	-2.8	7.2	-22.4*	-9.4	·	AID977621=?
COC(=O)[C@H]1[C@H](CO)[C@H]2Cn3c(ccc(/C=C/c4ccccc4)c3=O)[C@@H]1N2Cc1ccccc1F	0.5	-0.2	3.5	-10.8	-10.1	·
O=C(O)[C@@H]1[C@@H](CO)[C@@H]2Cn3c(ccc(-c4cccnc4)c3=O)[C@H]1N2S(=O)(=O)c1ccccc1F	-3.6	10.3	-3.3	0.6	-2.2	·
CCOC(=O)c1c(C)n(Cc2ccccc2)c2ccc(O)cc12	·	·	·	-27.4*	-0.3	·	AID977621=-16
CC=Cc1ccc2n(c1=O)C[C@H]1[C@H](CO)[C@@H](C(=O)OC)[C@@H]2N1CC1CC1 (mixture of isomers)	-3.7	-8.9	2.6	2.2	3.0	·
NCCc1cc(O)c(O)cc1O	1.4	-2.8	2.4	·	90.3*!	i
CCOC(=O)[C@]12Cc3ccccc3[C@H]1N(C(C)C)C(=O)c1cc(OC)ccc12	·	·	·	-42.9	-25.8	·
CC=Cc1ccc2n(c1=O)C[C@H]1[C@H](CO)[C@@H](C(=O)OC)[C@@H]2N1CC1CCCC1 (mixture of isomers)	·	·	·	-4.6	-3.2	·
COC(=O)c1c(C)n(Cc2ccccc2)c2ccc(O)cc12	-8.2	-2.4	-1.2	-31.5	-17.1	·
Nc1ccc(CC2=NCCN2)cc1	·	·	·	6.0	83.6*	62.9µM*
CC(=O)OC1N=C(c2ccccc2Cl)c2cc(Br)ccc2NC1=O (stereo not given)	·	·	·	-19.8*	-4.6	·	AID977621=-14.3
CCOC(=O)[C@]12Cc3ccccc3[C@H]1N(C)C(=O)c1cc(OC)ccc12	·	·	·	-20.3*	-26.4	·	AID977621=-16.4
COc1cccc(-c2ccc([C@@H]3[C@H]4CN(C(=O)Cc5ccncc5)CCCCN4[C@H]3CO)cc2)c1	-2.0	-14.5	6.7	-2.6	-55.0	·
COc1ccc2c(c1OC)C(=O)O[C@H]2[C@@H]1c2cc3c(cc2CCN1C)OCO3	0.9	-0.2	4.1	·	-7.7	·
